Test results as given in ChEMBL document CHEMBL1125745, “Unsaturated and carbocyclic nucleoside analogues: synthesis, antitumor, and antiviral activity” (J Med Chem, 1991).

What was measured:
L1210 [1] = test: Inhibitory activity against murine leukemia L1210 cells; type: functional, cell-based; conditions: Mus musculus
Mus musculus [2] = organism: Mus musculus; test: (§1) Cytotoxicity was evaluated against low malignancy line at 1000 ug/disk.; type: functional
In short: (§2)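 Disk zone assay: analogue dilutions on 6.5 mm paper disks were placed on dishes with a 0.8% agar bottom layer and a 0.44% soft-agar top layer of tumor cells (≤1 × 10^5/plate) in Fishers-CMRL-1066 with 12% horse serum. Plates were incubated 6-10 days and the inhibition zone was measured by microscope; 200 zone units = 6 mm.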

MC-38 = test: Cytotoxicity was evaluated against C38 solid tumor of mouse at 1000 ug/disk.; type: functional; in short: as §2
L1210 [3] = test: (§3) Compound was evaluated for inhibition of macromolecular synthesis in murine leukemia L1210 cells at 4 hour against RNA.; type: functional, Mus musculus; parameters: scale not given: the % may be the effect or the level left
Homo sapiens [4] = organism: Homo sapiens; test: Cytotoxicity was evaluated against C116 human solid tumor at 1000 ug/disk.; type: functional; in short: as §2
L1210 [5] = test: (§4) Compound was evaluated for inhibition of macromolecular synthesis in murine leukemia L1210 cells at 4 hour against DNA.; type: functional, Mus musculus; parameters: scale not given: the % may be the effect or the level left
L1210 [6] = test: (§5) Compound was evaluated for inhibition of macromolecular synthesis in murine leukemia L1210 cells at 4 hour against Protein; type: functional, Mus musculus; parameters: scale not given: the % may be the effect or the level left
L1210 [7] = test: Cytotoxicity was evaluated against L1210 leukemia cell line at 1000 ug/disk.; type: functional, Mus musculus; in short: as §2
Homo sapiens [8] = organism: Homo sapiens; test: Cytotoxicity was evaluated against PO1 human solid tumor at 500 ug/disk.; type: functional; in short: as §2
[9] = Cytotoxicity was evaluated against CO9 solid tumor of mouse at 500 ug/disk.; type: functional; in short: as §2
L1210 [10] = test: Compound were evaluated for inhibition of macromolecular synthesis in murine leukemia L1210 cells at 4 hour against Protein; type: functional, Mus musculus; parameters: scale not given: the % may be the effect or the level left
L1210 [11] = test: Compound were evaluated for inhibition of macromolecular synthesis in murine leukemia L1210 cells at 4 hour against RNA.; type: functional, Mus musculus; parameters: scale not given: the % may be the effect or the level left
L1210 [12] = test: Compounds were evaluated for inhibition of macromolecular synthesis in murine leukemia L1210 cells at 1 hour against RNA.; type: functional, Mus musculus; parameters: scale not given: the % may be the effect or the level left
L1210 [13] = test: Cytotoxicity was evaluated against L1210 leukemia cell line at 500 ug/disk.; type: functional, Mus musculus; in short: as §2
L1210 [14] = test: Compound were evaluated for inhibition of macromolecular synthesis in murine leukemia L1210 cells at 4 hour against DNA.; type: functional, Mus musculus; parameters: scale not given: the % may be the effect or the level left
[15] = Cytotoxicity was evaluated against low malignancy line at 500 ug/disk.; type: functional; in short: as §2
L1210 [16] = test: Compound were evaluated for inhibition of macromolecular synthesis in murine leukemia L1210 cells at 1 hour against Protein; type: functional, Mus musculus; parameters: scale not given: the % may be the effect or the level left
L1210 [17] = test: Compounds were evaluated for inhibition of macromolecular synthesis in murine leukemia L1210 cells at 1 hour against DNA.; type: functional, Mus musculus; parameters: scale not given: the % may be the effect or the level left
Mus musculus [18] = organism: Mus musculus; test: Concentration that reduces Rauscher murine leukemia virus titer by 50%; type: functional, organism-based
In short: (§6)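 SC-1 cells (1 × 10^4/well) were pretreated with polybrene, infected 2 h at 37 °C with F-MuLV or R-MuLV in EMEM-5 with 8 µg/mL polybrene, washed, and refed with analogue for 72 h. They were then UV-irradiated and overlaid with XC cells (2 × 10^5) for 48 h, fixed and stained with crystal violet. Multinucleated cells were counted and EC50 was taken by linear regression versus untreated cultures.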

[19] = Inhibition of incorporation of labeled precursor into macromolecules of noninfected SC-1 cells with the compound at a concentration 100 uM determined against leucine.; type: functional
In short: (§7)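 Noninfected SC-1 cells were incubated with analogue as in the cytotoxicity setup, and [3H]thymidine, [3H]uridine or [3H]leucine was added. After 4 h, wells were washed with ice-cold PBS and cells were lysed in 1% SDS, 0.01 M EDTA, 0.01 M Tris pH 7.7. Lysates were dried on glass-fiber filters, and label is expressed as percent of incorporation in untreated cells.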

Mus musculus [20] = organism: Mus musculus; test: Selectivity index which is the ratio of IC50 to EC50 of R-MuLV.; type: functional
[21] = Inhibition of incorporation of labeled precursor into macromolecules of noninfected SC-1 cells with the compound at a concentration 100 uM determined against thymidine; type: functional; in short: as §7
[22] = Inhibition of incorporation of labeled precursor into macromolecules of noninfected SC-1 cells with the compound at a concentration 300 uM determined against leucine.; type: functional
In short: (§8)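 SC-1 cells seeded in 24-well trays at 1 × 10^4 cells/mL, incubated overnight at 37 °C, then exposed to analogue for 72 h at 37 °C. Labeled thymidine (2.5 µCi), [3H-5,6]uridine or [3H-4,5]leucine was added. After 4 h, cells were washed with cold PBS, lysed in 1% SDS/0.01 M EDTA/0.01 M Tris pH 7.7, and lysates were dried on GF/B filters. Result given as % of untreated incorporation.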

[23] = Inhibition of incorporation of labeled precursor into macromolecules of noninfected SC-1 cells with the compound at a concentration 300 uM determined against thymidine; type: functional; in short: as §8
Mus musculus [24] = organism: Mus musculus; test: Concentration that reduces Friend murine leukemia virus titer by 50%; type: functional, organism-based; in short: as §6
[25] = Selectivity index is the ratio of IC50 to EC50 of F-MuLV.; type: functional
[26] = Inhibition of incorporation of labeled precursor into macromolecules of noninfected SC-1 cells with the compound at a concentration 100 uM determined against uridine.; type: functional; in short: as §7
[27] = Inhibition of incorporation of labeled precursor into macromolecules of noninfected SC-1 cells with the compound at a concentration 300 uM determined against uridine.; type: functional; in short: as §8
Mus musculus [28] = organism: Mus musculus; test: Cytotoxicity was evaluated; type: functional
In short: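 SC-1 cells (1 × 10^4 cells/mL) were seeded, incubated overnight at 37 °C, refed with EMEM-10 and given diluted analogue in triplicate for 72 h at 37 °C. Cells were trypsinized and counted in a Coulter counter. The mean of three wells gave percent of control count, and IC50 was calculated by linear regression.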

L1210 [29] = test: (§9) Compound was evaluated for inhibition of macromolecular synthesis in murine leukemia L1210 cells at 1 hour against Protein; type: functional, Mus musculus; parameters: scale not given: the % may be the effect or the level left
Homo sapiens [30] = organism: Homo sapiens; test: Cytotoxicity was evaluated against C116 human solid tumor at 250 ug/disk.; type: functional; in short: as §2
L1210 [31] = test: (§10) Compound was evaluated for inhibition of macromolecular synthesis in murine leukemia L1210 cells at 1 hour against RNA.; type: functional, Mus musculus; parameters: scale not given: the % may be the effect or the level left
PO3 = test: Cytotoxicity was evaluated against PO3 cell line at 250 ug/disk.; type: functional, Mus musculus; in short: as §2
L1210 [32] = test: (§11) Compound was evaluated for inhibition of macromolecular synthesis in murine leukemia L1210 cells at 1 hour against DNA.; type: functional, Mus musculus; parameters: scale not given: the % may be the effect or the level left
Homo sapiens [33] = organism: Homo sapiens; test: Cytotoxicity was evaluated against PO1 human solid tumor at 250 ug/disk.; type: functional; in short: as §2
[34] = Cytotoxicity was evaluated against low malignancy line at 250 ug/disk.; type: functional; in short: as §2
L1210 [35] = test: Cytotoxicity was evaluated against L1210 leukemia cell line at 250 ug/disk.; type: functional, Mus musculus; in short: as §2
[36] = as §1; type: functional; in short: as §2
Nucleic Acid [37] = test: as §11; type: functional, cell-based; parameters: scale not given: the % may be the effect or the level left; conditions: Mus musculus
Nucleic Acid [38] = test: as §10; type: functional, cell-based; parameters: scale not given: the % may be the effect or the level left; conditions: Mus musculus
Nucleic Acid [39] = test: as §4; type: functional, cell-based; parameters: scale not given: the % may be the effect or the level left; conditions: Mus musculus
Nucleic Acid [40] = test: Compound was evaluated for inhibition of macromolecular synthesis in murine leukemia L1210 cells at 8 hour against RNA.; type: functional, cell-based; parameters: scale not given: the % may be the effect or the level left; conditions: Mus musculus
Nucleic Acid [41] = test: as §3; type: functional, cell-based; parameters: scale not given: the % may be the effect or the level left; conditions: Mus musculus
Nucleic Acid [42] = test: Compound was evaluated for inhibition of macromolecular synthesis in murine leukemia L1210 cells at 8 hour against DNA.; type: functional, cell-based; parameters: scale not given: the % may be the effect or the level left; conditions: Mus musculus
Mus musculus [43] = organism: Mus musculus; test: Compound was evaluated for inhibition of macromolecular synthesis in murine leukemia L1210 cells at 8 hour against Protein; type: functional; parameters: scale not given: the % may be the effect or the level left
Mus musculus [44] = organism: Mus musculus; test: as §5; type: functional; parameters: scale not given: the % may be the effect or the level left
Mus musculus [45] = organism: Mus musculus; test: as §9; type: functional; parameters: scale not given: the % may be the effect or the level left

Which IC50 (L1210 [1]) does the source give for `Cc1cn(C2C=CCO2)c(=O)[nH]c1=O` (stereo unspecified) here?
Its IC50 is 50 µM.

And the Cytotoxicity (Mus musculus [2])?
The Cytotoxicity was 500.

And the Cytotoxicity (MC-38)?
The Cytotoxicity was 430.

What about the Control (L1210 [3]) of the same molecule?
The Control was 50%.

And the Cytotoxicity (Homo sapiens [4])?
The Cytotoxicity was 260.

And the Control (L1210 [5])?
Its Control is 10%.

And the Control (L1210 [6])?
Its Control is 90%.

What about the Cytotoxicity (L1210 [7]) of the same molecule?
The Cytotoxicity was 410.

With `Nc1ccn(C/C=C\CCl)c(=O)n1` as the molecule, how does the Cytotoxicity (Homo sapiens [8]) read?
Its Cytotoxicity is 640.

And the IC50 (L1210 [1])?
Its IC50 is 10 µM.

And the Cytotoxicity [9]?
Its Cytotoxicity is 410.

What about the Control (L1210 [10]) of the same molecule?
Its Control is 100%.

What about the Control (L1210 [11]) of the same molecule?
Its Control is 100%.

And the Control (L1210 [12])?
The Control was 100%.

And the Cytotoxicity (L1210 [13])?
The Cytotoxicity was 640.

What about the Control (L1210 [14]) of the same molecule?
Its Control is 67%.

What about the Cytotoxicity [15] of the same molecule?
The Cytotoxicity was 450.

What about the Control (L1210 [16]) of the same molecule?
Its Control is 100%.

And the Control (L1210 [17])?
Its Control is 80%.

Which results are given for `Nc1ncnc2c1ncn2C1C(O)C(O)C(CO)C1O` (stereo unspecified)?
EC50 (Mus musculus [18]): 25 µM; Precursor inhibition [19]: 99%; SI (Mus musculus [20]): 9.1; Precursor inhibition [21]: 115%; Precursor inhibition [22]: 53%; Precursor inhibition [23]: 110%; EC50 (Mus musculus [24]): 67.3 µM; SI [25]: 3.4; Precursor inhibition [26]: 56%; Precursor inhibition [27]: 29%; IC50 (Mus musculus [28]): 281 µM

What does the source list for `Nc1ccn(C2C=CCO2)c(=O)n1` (stereo unspecified)?
Control (L1210 [29]): 100%; IC50 (L1210 [1]): 28 µM; Cytotoxicity (Homo sapiens [30]): 450; Control (L1210 [31]): 100%; Control (L1210 [3]): 85%; Cytotoxicity (PO3): 500; Control (L1210 [32]): 85%; Control (L1210 [5]): 55%; Control (L1210 [6]): 50%; Cytotoxicity (Homo sapiens [33]): 600; Cytotoxicity [34]: 400; Cytotoxicity (L1210 [35]): 500

Which IC50 (L1210 [1]) does the source give for `Oc1nccc(NCC#CCCl)n1` here?
Its IC50 is 20 µM.

What about the Cytotoxicity [36] of the same molecule?
Its Cytotoxicity is 600.

And the Cytotoxicity (MC-38)?
Its Cytotoxicity is 720.

What about the Control (Nucleic Acid [37]) of the same molecule?
The Control was 60%.

What about the Control (Nucleic Acid [38]) of the same molecule?
Its Control is 75%.

What about the Control (Nucleic Acid [39]) of the same molecule?
Its Control is 35%.

What about the Cytotoxicity (Homo sapiens [4]) of the same molecule?
Its Cytotoxicity is 660.

What about the Control (Nucleic Acid [40]) of the same molecule?
Its Control is 18%.

What about the Control (Nucleic Acid [41]) of the same molecule?
Its Control is 60%.

And the Control (Nucleic Acid [42])?
Its Control is 5%.

And the Cytotoxicity (L1210 [7])?
Its Cytotoxicity is 530.

And the Control (Mus musculus [43])?
Its Control is 55%.

And the Control (Mus musculus [44])?
The Control was 70%.

What about the Control (Mus musculus [45]) of the same molecule?
Its Control is 85%.
